Experiments:
[1] = human serum; cited from earlier work
blood–brain barrier = settings: cited from earlier work; for Direction and saturability of BBB transport: mouse brain, brain-to-blood and blood-to-brain
[2] = system: blood–brain barrier of WT and Ghsr null mice; assay: Multiple-time regression analysis of blood-to-brain influx; format: in vivo, mouse; settings: for Vi, initial volume of distribution in brain (vascular binding): WT mice, whole brain, y-intercept of B/S ratio vs exposure time, mean ± SEM
Outline: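 Male and female mice (3–6 months) were anaesthetised with 0.15 mL 40% urethane i.p. They received 1 × 10^6 cpm (~20 ng) 125I-labelled peptide plus 5 × 10^5 cpm 99mTc-albumin via jugular vein, in 0.2 mL 1% BSA/lactated Ringer's. Carotid blood was taken at 1–10 min, and serum and brain were gamma-counted. Brain/serum ratios (μL/g) were plotted against exposure time (Patlak): the slope gave Ki and the intercept gave Vi.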

[3] = system: brain endothelial cell (capillary vs parenchyma); assay: Capillary depletion: complete transfer across the brain endothelial cell; format: in vivo, mouse; settings: 10 min after IV injection, n = 3
Outline: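 Urethane-anaesthetised male and female mice (3–6 months) received a 0.2 mL IV injection of 1 × 10^6 cpm 125I-labelled test peptide plus 5 × 10^5 cpm 99mTc-albumin in 1% BSA/lactated Ringer's. Brain was homogenised and spun at 5400 g for 15 min at 4 °C. The capillary pellet was separated from the parenchymal supernatant, and the parenchyma was vascular-corrected using 99mTc-albumin. Ratios were (cpm/g tissue)/(cpm/μL serum).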

| Capillary/serum ratio [3] [µL/g] | Transport rate relative to the other three ghrelin forms ([2]; BBB transport rate in mice, hDAG vs mDAG, hAG, mAG) | Substance | Half-life [1] [min] | Degradation of AG into DAG (blood–brain barrier; same time frame (10 min)) | Direction and saturability of BBB transport (blood–brain barrier) | Vi, initial volume of distribution in brain (vascular binding) [2] [µL/g] |
| --- | --- | --- | --- | --- | --- | --- |
| – | – | acyl ghrelin [AG] | ~10 | not degraded into DAG | – | – |
| – | – | human AG [hAG] | – | – | bidirectional and saturable manner | 1.192 ± 0.57 |
| 1.0 ± 0.30 | approximately three times faster | human DAG [hDAG] | – | – | – | 1.775 ± 0.81 |
| – | – | mouse AG [mAG] | – | – | bidirectional and saturable manner | 2.847 ± 0.57 |
| – | – | mouse DAG [mDAG] | – | – | unidirectionally and in an unsaturable manner | 2.265 ± 0.75 |
